Laboratory results reported in PMC2908029 (Current radiopharmaceuticals, 2010).
pKd, pKi: −log10 of the molar value. “And” between values parts separate entries of the source, which are not always exact repeats. Identical values can stand only once.

Key:
[1] = system: brain 5-HT1A receptors; assay: PET imaging of [11C]S14506 in monkey; format: in vivo, rhesus monkey
[2] = system: human 5-HT1A receptors; conditions: recombinant Chinese hamster ovary cells, room temperature; cited from earlier work
[3] = system: brain 5-HT1A receptors; assay: PET imaging of [18F]S14506 in monkey; format: in vivo, rhesus monkey; conditions: absence of radioactivity accumulation in skull
[4] = Plasma protein binding; format: in vitro ADME; conditions: rat plasma
[5] = Distribution between blood components; format: in vitro ADME; conditions: rat, without hematocrit correction
In short: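 [18F]-labelled test compound (0.8 μCi) added to heparinized rat whole blood (from cardiac puncture) in duplicate tubes and incubated at room temperature for 27 min. Blood centrifuged at 1800 × g for 3 min, plasma separated, and all fractions γ-counted. Percent radioactivity in plasma and in cells reported without hematocrit correction.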

[6] = Ex vivo biodistribution and radiometabolite composition of [18F]S14506 in rat; set-up: species or system Sprague-Dawley rat
[7] = Effect of cyclosporin A on rat plasma and brain levels of [18F]S14506; format: in vivo; conditions: 30 min after administration
[8] = Stability in sodium phosphate buffer; format: physicochemical; conditions: sodium phosphate buffer (0.15 M), room temperature, 2.5 h
[9] = target: T1, brain 5-HT1A receptors (Rattus norvegicus, UniProt P19327); assay: PET imaging of [11C]S14506 in rat; format: in vivo, Sprague-Dawley rat; conditions: i.v.
T1 sequence (P19327 1-422): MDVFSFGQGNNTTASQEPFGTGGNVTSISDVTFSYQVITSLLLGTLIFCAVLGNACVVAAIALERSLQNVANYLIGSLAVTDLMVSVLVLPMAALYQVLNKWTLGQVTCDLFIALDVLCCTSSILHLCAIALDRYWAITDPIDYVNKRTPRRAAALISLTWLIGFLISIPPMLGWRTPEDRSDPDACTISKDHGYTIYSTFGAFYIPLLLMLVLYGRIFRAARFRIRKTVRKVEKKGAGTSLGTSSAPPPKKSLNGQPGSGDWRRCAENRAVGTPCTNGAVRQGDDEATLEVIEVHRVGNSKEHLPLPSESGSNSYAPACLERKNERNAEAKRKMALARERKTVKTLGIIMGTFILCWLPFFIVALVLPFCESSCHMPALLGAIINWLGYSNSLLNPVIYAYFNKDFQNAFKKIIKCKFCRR

[10] = Stability in whole blood; format: in vitro ADME; conditions: rat whole blood in vitro, 125 min, room temperature
[11] = Emergence of radiometabolites in monkey plasma; format: in vivo, rhesus monkey; conditions: over the PET study
[12] = target: 5-HT1A receptors; conditions: cited from earlier work

## COc1ccc2cccc(N3CCN(CCNC(=O)c4ccc(F)cc4)CC3)c2c1 [S14506, 1-[2-(4-fluorobenzoylamino)ethyl]-4-(7-methoxynaphthyl)piperazine, reference compound]
[1]; monkey, cerebellar time-activity curves (non-specific binding)
  time required for a 50% decrease in cerebellar radioactivity: > 32 min
[2]
  off rate from human 5-HT1A receptors: 0.029 min⁻¹

## COc1ccc2cccc(N3CCN(CCNC(=O)c4ccc([18F])cc4)CC3)c2c1 [[^18F]S14506]
[3]
  radiodefluorination: not radiodefluorinated
[4]
  free in plasma (plasma protein binding): 0.61%
[5]
  whole blood distribution to cellular components: 25.8%
  whole blood distribution to plasma: 74.2%
[6]; 30 min after administration of [18F]S14506, n = 1 rat
  Composition (%) of radioactivity, Cerebellum: 93.9%
[6]; 30 min after administration of [18F]S14506, n = 2 rats
  Composition (%) of radioactivity, Remainder of brain: 97.2 ± 0.20%
[6]; 30 min after administration of [18F]S14506, n = 3 rats (mean ± SD)
  Composition (%) of radioactivity, Plasma: 38.6 ± 0.17%
[7]; Control
  [18F]S14506 concentration (%SUV), Remainder of brain: 141 %SUV
[7]; Cyclosporin A treated (50 mg/kg, i.v.)
  [18F]S14506 concentration (%SUV), Remainder of brain: 211 %SUV
[8]
  stability to incubation in buffer: stable

## [11CH3]Oc1ccc2cccc(N3CCN(CCNC(=O)c4ccc(F)cc4)CC3)c2c1 [[^11C]S14506]
[9]; rat pre-treated with cyclosporin A 25 mg/kg
  peak whole brain radioactivity: ~ 310 % SUV
[9]; rat pre-treated with cyclosporin A 50 mg/kg
  peak whole brain radioactivity: ~ 350 % SUV
[9]; rat, baseline, at 2 min
  peak whole brain radioactivity: 210 % SUV and ~ 210 % SUV
[1]; monkey pre-treated with tariquidar 4 mg/kg, i.v., 30 min before
  peak brain radioactivity: 240 % SUV and ~ 240 % SUV
[1]; monkey, baseline, i.v., at 7 min
  peak whole brain radioactivity: ~ 170 % SUV
[10]
  unchanged radioligand after incubation with whole blood: > 99.5%
[4]
  free in plasma (plasma protein binding): 0.52%
[5]
  whole blood distribution to cellular components: 40.9%
  whole blood distribution to plasma: 59.1%
[11]
  maximal share of the second (minor) radiometabolite in plasma radioactivity: ≤ 3.1%

## COc1ccccc1N1CCN(CCCCn2ncc(=O)n(C)c2=O)CC1 [[^11C]CUMI-101, [O-methyl-^11C]2-(4-(4-(2-methoxyphenyl)piperazin-1-yl)butyl)-4-methyl-1,2,4-triazine-3,5(2H,4H)dione]
[12]; read-out: Ki, 5-HT1A receptor affinity
  pKi: 9.82

## WAY-100635
[12]; read-out: Kd, 5-HT1A receptor affinity
  pKd: 10.00
